Test results published in ChEMBL document CHEMBL4308887, “Synthesis and biological evaluation of clovamide analogues with catechol functionality as potent Parkinson's disease agents in vitro and in vivo” (Bioorg Med Chem Lett, 2019).
Active and inactive are the calls of the source. The rule behind the calls is not given here.

Legend:
[1] = Activation of PI3K/Akt/mTOR signaling in human SH-SY5Y cells assessed as up regulation of HO-1 expression after 24 hrs by Western blot analysis; format: cell-based
Procedure, shortened: (§1)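 HO-1 western blot in SH-SY5Y cells incubated 24 h with 1 at 0.1, 1 or 10 μM, without H₂O₂. Band densitometry expressed as % of control. Mean ± S.E.M. from three independent experiments.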

[2] = Activation of PI3K/Akt/mTOR signaling in human SH-SY5Y cells assessed as increase in mTOR phosphorylation after 5 to 360 mins by Western blot analysis; format: cell-based
Procedure, shortened: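 SH-SY5Y cells, unstimulated, exposed to 1 for 5, 15, 30, 60, 120, 240 or 360 min. Phospho-AKT and phospho-mTOR measured by western blot, reported as p-AKT/t-AKT and p-mTOR/t-mTOR ratios after densitometry. Mean ± S.E.M. of three independent experiments.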

SH-SY5Y [3] = test: Neuroprotection against H2O2-induced cell death in human SH-SY5Y cells assessed as cell viability at 10 uM preincubated for 6 hrs followed by H2O2 addition and measured after 24 hrs in presence of PI3K/Akt/mTOR inhibitor rapamycin by MTT assay relative to control; format: functional; conditions: read-out: Activity
Procedure, shortened: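 SH-SY5Y cells preincubated 1 h with LY294002 (5 μM) or rapamycin (100 nM). Then 1 (10 μM) for 6 h, then 600 μM H₂O₂. Viability by MTT. Mean ± S.E.M., three independent experiments.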

[4] = Tmax in Sprague-Dawley rat at 25 mg/kg, po by LC-MS/MS analysis; format: ADME, organism-based; conditions: in vivo
Procedure, shortened: (§2)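 Male Sprague–Dawley rats (n = 3) dosed i.v. 5 mg/kg (5% DMSO, 2% F68, 93% saline) or p.o. 25 mg/kg (0.5% methylcellulose, 1% Tween 80). Orbital blood at 0.083–24 h (12 points). Plasma concentration–time profiles gave Cl, Vdss, AUC, T1/2, Tmax, Cmax, MRT and absolute F.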

SH-SY5Y [5] = test: Induction of oxidative stress in non-stimulated human SH-SY5Y cells assessed as reactive oxygen species level at 10 uM after 6 hrs by DHE dye based flow cytometry (reference value: 4.8%); format: cell-based
Mus musculus [6] = test: Induction of motor impairment in C57Bl/6 mouse at 10 mg/kg, ig treated for 10 days measured after 4 to 72 hrs for 3 mins by rota rod test; format: organism-based; conditions: in vivo, po
SH-SY5Y [7] = test: Neuroprotection against H2O2-induced cell death in human SH-SY5Y cells at 100 uM preincubated for 6 hrs followed by H2O2 addition and measured after 24 hrs by MTT assay relative to control; format: functional
Procedure, shortened: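 Human SH-SY5Y neuroblastoma cells pretreated with compound at 100 μM for 6 h, then exposed to 600 μM H₂O₂ for 24 h; viability read by MTT and expressed as protection rate relative to untreated control. DMSO below 0.1% in all groups. Primary single-concentration screen; three independent experiments.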

Mus musculus [8] = test: Anti-parkinson's activity in MPTP-induced C57Bl/6 mouse model of Parkinson's disease assessed as increase in tyrosine hydroxylase expression in striatum at 10 to 20 mg/kg, ig pretreated for 10 days followed by MPTP challenge measured 10 days post MPTP addition by DAB staining based immunohistochemistry method; format: functional, organism-based
Procedure, shortened: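 Tissue taken 10 days after MPTP injection from mice dosed orally with 1 (10 or 20 mg/kg). TH in SNpc and striatum by western blot, and by DAB immunostaining. Three of the mice per group analysed. Mean ± S.D., n = 6 mice/group.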

SH-SY5Y [9] = test: Protection against H2O2-induced oxidative stress in human SH-SY5Y cells assessed as reduction in reactive oxygen species level preincubated for 6 hrs followed by H2O2 addition and measured after 24 hrs by DHE dye based flow cytometry; format: functional, cell-based
SH-SY5Y [10] = test: Induction of apoptosis in non-stimulated human SH-SY5Y cells assessed as effect on cleaved caspase3 expression at 1 to 10 uM measured after 6 hrs by Western blot analysis; format: cell-based
Procedure, shortened: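 Bax, Bcl-2 and cleaved caspase-3 measured by western blot in SH-SY5Y cells given 1 alone, with β-actin as internal standard. Mean ± S.E.M. of three independent experiments.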

[11] = Activation of PI3K/Akt/mTOR signaling in human SH-SY5Y cells assessed as up regulation of HO-1 expression at 10 uM after 24 hrs by Western blot analysis relative to control; format: cell-based; procedure, shortened: as §1
[12] = Activation of PI3K/Akt/mTOR signaling in human SH-SY5Y cells assessed as up regulation of H2O2-induced HO-1 expression at 10 uM preincubated for 6 hrs followed by H2O2 addition and after 24 hrs in presence of PI3K/Akt/mTOR inhibitor LY294002 by Western blot analysis; format: cell-based
Procedure, shortened: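 SH-SY5Y cells preincubated 1 h with one inhibitor: SB203580 10 μM, LY294002 5 μM, U0126 10 μM, SP600125 5 μM or rapamycin 100 nM. Then 1 (10 μM) for 6 h, then 600 μM H₂O₂. HO-1 measured by western blot and densitometry. Mean ± S.E.M., three independent experiments.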

SH-SY5Y [13] = test: Protection against H2O2-induced mitochondrial dysfunction in human SH-SY5Y cells assessed as mitochondrial membrane potential at 1 uM preincubated for 6 hrs followed by H2O2 addition and measured after 24 hrs by Rh123 staining based flow cytometry (reference value: 26.31 +/- 3.32%); format: functional
Procedure, shortened: (§3)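 ΔΨm examined by inverted fluorescence microscopy and flow cytometry after pretreatment (1, 10 μM) and 600 μM H₂O₂. Reported as % of control. Mean ± S.E.M., three independent experiments.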

Mus musculus [14] = test: Anti-parkinson's activity in MPTP-induced C57Bl/6 mouse model of Parkinson's disease assessed as reduction in MDA level in substantia nigra administered intragastrically pretreated for 10 days followed by MPTP challenge measured 10 days post MPTP addition by thiobarbituric acid method; format: functional, organism-based
Procedure, shortened: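 Striatum and SNpc from MPTP-treated mice dosed orally with 1 at 10 or 20 mg/kg. MDA level and SOD activity measured. Mean ± S.D., n = 6 mice/group.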

SH-SY5Y [15] = test: Neuroprotection against H2O2-induced cell death in human SH-SY5Y cells at 10 uM preincubated for 6 hrs followed by H2O2 addition and measured after 24 hrs in presence of HO-1 inhibitor ZnPPIX by MTT assay; format: functional, cell-based
Procedure, shortened: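 Cells pretreated with ZnPPIX (10 μM) for 1 h and with 1 (10 μM) for 6 h, then exposed to 600 μM H₂O₂ for 24 h. Viability by MTT. Mean ± S.E.M., three independent experiments.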

[16] = Volume of distribution at steady state in Sprague-Dawley rat at 5 mg/kg, iv by LC-MS/MS analysis; format: ADME, organism-based; conditions: in vivo, read-out: Vdss; procedure, shortened: as §2
SH-SY5Y [17] = test: Protection against H2O2-induced mitochondrial dysfunction in human SH-SY5Y cells assessed as mitochondrial membrane potential at 10 uM preincubated for 6 hrs followed by H2O2 addition and measured after 24 hrs by Rh123 staining based flow cytometry (reference value: 26.31 +/- 3.32%); format: functional; procedure, shortened: as §3
SH-SY5Y [18] = test: Protection against H2O2-induced apoptosis in human SH-SY5Y cells assessed as late apoptotic cells at 10 uM preincubated for 6 hrs followed by H2O2 addition and measured after 24 hrs by Annexin V-FITC/propidium iodide staining based flow cytometry (reference value: 3.5%); format: functional

## COC(=O)[C@H](Cc1ccccc1)NC(=O)/C=C/c1ccc(O)c(O)c1 [N-CAFFEOYL-PHENYLALANINE METHYL ESTER]
[1]
  Activity: Dose-dependent effect
[2]
  Activity: Active
SH-SY5Y [3]
  viability at 10 µM: 65.9%
[4]
  Tmax: 2 h
SH-SY5Y [5]
  Activity: 7.3%
Mus musculus [6]
  Activity: Non-Toxic
SH-SY5Y [7]
  Activity: >50%
Mus musculus [8]
  Activity: Active
SH-SY5Y [9]
  Activity: Dose-dependent effect
SH-SY5Y [10]
  Activity: Non-Toxic
[11]
  Activity: 206%
[12]
  Activity: inactive
SH-SY5Y [13]
  Activity: 79.4%
Mus musculus [14]
  Activity: Dose-dependent effect
SH-SY5Y [15]
  Activity: inactive
[16]
  Vd: 2.25 L/kg
SH-SY5Y [17]
  Activity: 98.3%
SH-SY5Y [18]
  Activity: 1.5%
